Experimental findings from ChEMBL document CHEMBL4145646, “Macrophilones from the Marine Hydroid Macrorhynchia philippina Can Inhibit ERK Cascade Signaling” (J Nat Prod, 2018) are described below.

The source made the active and inactive calls. The calls are words filed in the database; no cut-off is given here.

In test [1] the target is Dual specificity mitogen-activated protein kinase kinase 1 (Homo sapiens) (UniProt Q02750). Kind of test: Inhibition of wild-type MEK1 (unknown origin) at 10 uM using inactive ERK2 as substrate pretreated for 20 mins followed by substrate addition and measured after 30 mins in presence of [gamma32P]ATP by autoradiography.
Another test is filed under the species Homo sapiens. The experiment in a line: Inhibition of ERK (unknown origin).
In test [2] the target is T1, Dual specificity mitogen-activated protein kinase kinase; MEK1/2 (Homo sapiens) (UniProt P36507+Q02750). The experiment in a line: Increase in MEK phosphorylation in human COLO205 cells harboring B-Raf V600E mutant at 1 uM after 18 hrs by Western blot analysis. Type of test: cell-based. Summed up:
(§1)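 Colo205 cells grown at 37 °C, 5% CO2 in RPMI-1640 with 10% FBS and 2 mM L-glutamine. Compounds added in DMSO (final 0.1% v/v), vehicle-only controls. Cells washed twice in ice-cold PBS, lysed in RIPA buffer (pH 8.0, with protease and phosphatase inhibitors). Lysates clarified, equalized for protein, then immunoblotted for B-Raf, C-Raf, ERK2, MEK1, pS217/221-MEK and pT202/Y204-ERK.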

Test [3] addresses RAF proto-oncogene serine/threonine-protein kinase (Homo sapiens) (UniProt P04049). Kind of test: Inhibition of C-Raf (unknown origin) at 10 uM using inactive MEK as substrate pretreated for 20 mins followed by substrate addition and measured after 30 mins in presence of [gamma32P]ATP by autoradiography.
In test [4] the test system is COLO 205. The experiment in a line: Down regulation of total ERK level in human COLO205 cells harboring B-Raf V600E mutant at 1 to 10 uM measured after 18 hrs by Western blot analysis. In kind it is functional, cell-based. The method, boiled down:
as §1

For test [5], the target named is Serine/threonine-protein kinase B-raf (Homo sapiens) (UniProt P15056). The experiment in a line: Inhibition of B-Raf (unknown origin) at 10 uM using inactive MEK as substrate pretreated for 20 mins followed by substrate addition and measured after 30 mins in presence of [gamma32P]ATP by autoradiography.
A further test concerns SK-MEL-5. The experiment in a line: Growth inhibition of human SK-MEL-5 cells harboring B-Raf V600E mutant after 48 hrs by sulforhodamine B assay. Type of test: functional, cell-based. The method, boiled down:
(§2)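 Tested in the NCI-60 human tumor cell line screen as DMSO solutions. Results analyzed with CellMiner bioinformatics tools.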

Another test deals with Malme-3M. Kind of test: Growth inhibition of human MALME-3M cells harboring B-Raf V600E mutant after 48 hrs by sulforhodamine B assay. Type of test: functional, cell-based. The method, boiled down: as §2
The next test relates to MDA-MB-435. Kind of test: Growth inhibition of human MDA-MB-435 cells harboring B-Raf V600E mutant after 48 hrs by sulforhodamine B assay. In kind it is functional, cell-based. The method, boiled down:
as §2

In test [6] the test system is COLO 205. Kind of test: Growth inhibition of human COLO205 cells harboring B-Raf V600E mutant after 48 hrs by sulforhodamine B assay. Type of test: functional, cell-based. The method, boiled down:
as §2

Test [7] concerns Serine/threonine-protein kinase B-raf (Homo sapiens), P15056 [V600E]. Kind of test: Increase in ERK phosphorylation in human COLO205 cells harboring B-Raf V600E mutant at 1 uM after 18 hrs by Western blot analysis. In kind it is cell-based. Summed up: as §1
The subject of test [8] is COLO 205. Kind of test: Effect on total ERK level in human COLO205 cells harboring B-Raf V600E mutant at 1 to 10measured after 18 hrs by Western blot analysis. In kind it is functional, cell-based. Summed up: as §1
The target of test [9] is T1, Dual specificity mitogen-activated protein kinase kinase; MEK1/2 (Homo sapiens). The experiment in a line: Inhibition of MEK phosphorylation in human COLO205 cells harboring B-Raf V600E mutant at 1 to 10 uM after 18 hrs by Western blot analysis. In kind it is cell-based. Summed up:
as §1

For test [10], the system named is COLO 205. The experiment in a line: Effect on total MEK level in human COLO205 cells harboring B-Raf V600E mutant at 1 to 10measured after 18 hrs by Western blot analysis. In kind it is functional, cell-based. Summed up:
as §1

For test [11], the system named is COLO 205. The experiment in a line: Effect on total C-Raf level in human COLO205 cells harboring B-Raf V600E mutant at 1 to 10measured after 18 hrs by Western blot analysis. Type of test: functional, cell-based. The method, boiled down:
as §1

For test [12], the system named is COLO 205. Kind of test: Effect on total B-Raf level in human COLO205 cells harboring B-Raf V600E mutant at 1 to 10measured after 18 hrs by Western blot analysis. Type of test: functional, cell-based. The method, boiled down:
as §1

T1 sequence (P36507 whole entry, looked up): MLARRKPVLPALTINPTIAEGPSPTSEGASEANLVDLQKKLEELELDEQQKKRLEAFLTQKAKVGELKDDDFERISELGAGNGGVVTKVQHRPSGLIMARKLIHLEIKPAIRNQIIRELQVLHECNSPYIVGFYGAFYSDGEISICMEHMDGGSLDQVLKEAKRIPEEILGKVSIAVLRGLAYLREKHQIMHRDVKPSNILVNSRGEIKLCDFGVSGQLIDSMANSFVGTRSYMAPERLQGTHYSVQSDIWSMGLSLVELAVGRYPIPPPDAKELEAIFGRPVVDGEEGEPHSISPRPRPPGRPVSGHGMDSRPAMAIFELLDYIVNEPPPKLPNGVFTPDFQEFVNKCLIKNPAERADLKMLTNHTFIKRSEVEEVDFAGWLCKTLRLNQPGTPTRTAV
T1 sequence (Q02750 whole entry, looked up): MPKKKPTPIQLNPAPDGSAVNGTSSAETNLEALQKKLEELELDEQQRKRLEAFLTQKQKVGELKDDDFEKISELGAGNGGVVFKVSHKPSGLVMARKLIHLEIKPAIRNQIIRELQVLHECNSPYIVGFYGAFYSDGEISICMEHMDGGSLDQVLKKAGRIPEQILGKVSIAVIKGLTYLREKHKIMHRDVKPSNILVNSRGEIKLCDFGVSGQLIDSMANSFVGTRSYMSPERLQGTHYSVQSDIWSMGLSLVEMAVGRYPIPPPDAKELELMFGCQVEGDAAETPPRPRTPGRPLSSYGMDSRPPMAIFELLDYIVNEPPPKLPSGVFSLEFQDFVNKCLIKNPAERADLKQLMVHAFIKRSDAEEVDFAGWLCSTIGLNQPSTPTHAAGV
Sequence of RAF proto-oncogene serine/threonine-protein kinase (Homo sapiens) (P04049 whole entry): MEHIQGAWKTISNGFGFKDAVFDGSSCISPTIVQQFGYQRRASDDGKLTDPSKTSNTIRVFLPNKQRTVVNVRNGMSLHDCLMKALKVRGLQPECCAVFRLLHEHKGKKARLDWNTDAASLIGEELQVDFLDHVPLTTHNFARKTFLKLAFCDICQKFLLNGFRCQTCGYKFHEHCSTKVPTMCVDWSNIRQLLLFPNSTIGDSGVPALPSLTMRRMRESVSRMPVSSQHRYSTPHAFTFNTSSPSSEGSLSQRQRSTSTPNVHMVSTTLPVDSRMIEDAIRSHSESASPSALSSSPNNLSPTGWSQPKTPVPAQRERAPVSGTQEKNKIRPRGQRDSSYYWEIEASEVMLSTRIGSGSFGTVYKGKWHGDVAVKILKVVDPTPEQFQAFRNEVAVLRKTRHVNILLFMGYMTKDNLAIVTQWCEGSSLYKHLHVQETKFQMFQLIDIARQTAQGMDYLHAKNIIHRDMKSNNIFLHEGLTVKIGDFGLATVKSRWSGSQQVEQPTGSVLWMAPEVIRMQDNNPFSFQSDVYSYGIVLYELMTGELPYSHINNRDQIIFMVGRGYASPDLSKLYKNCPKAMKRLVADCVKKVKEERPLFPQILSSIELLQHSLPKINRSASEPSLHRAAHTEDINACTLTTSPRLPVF
Sequence of Dual specificity mitogen-activated protein kinase kinase 1 (Homo sapiens) (Q02750 whole entry): as the sequence (Q02750 whole entry, looked up) above
Sequence of Serine/threonine-protein kinase B-raf (Homo sapiens) (P15056 whole entry): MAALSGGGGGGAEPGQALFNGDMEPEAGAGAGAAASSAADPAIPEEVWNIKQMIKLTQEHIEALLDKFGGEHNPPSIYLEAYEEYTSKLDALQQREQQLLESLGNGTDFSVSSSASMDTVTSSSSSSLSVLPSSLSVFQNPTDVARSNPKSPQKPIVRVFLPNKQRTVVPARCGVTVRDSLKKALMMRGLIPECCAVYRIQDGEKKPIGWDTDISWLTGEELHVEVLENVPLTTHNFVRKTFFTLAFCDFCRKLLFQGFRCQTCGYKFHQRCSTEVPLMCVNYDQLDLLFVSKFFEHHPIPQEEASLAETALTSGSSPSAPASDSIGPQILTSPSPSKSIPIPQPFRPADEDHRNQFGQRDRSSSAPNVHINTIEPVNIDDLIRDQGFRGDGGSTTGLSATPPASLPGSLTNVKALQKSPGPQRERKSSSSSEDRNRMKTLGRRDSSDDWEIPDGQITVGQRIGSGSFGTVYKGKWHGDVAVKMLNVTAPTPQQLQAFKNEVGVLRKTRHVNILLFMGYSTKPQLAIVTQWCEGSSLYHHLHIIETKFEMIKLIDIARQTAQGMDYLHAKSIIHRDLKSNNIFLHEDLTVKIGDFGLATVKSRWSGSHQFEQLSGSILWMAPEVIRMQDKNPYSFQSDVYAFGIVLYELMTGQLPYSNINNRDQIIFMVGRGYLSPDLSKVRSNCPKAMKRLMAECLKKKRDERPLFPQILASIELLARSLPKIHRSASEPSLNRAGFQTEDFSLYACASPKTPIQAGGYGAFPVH
Sequence of Serine/threonine-protein kinase B-raf (Homo sapiens), P15056 [V600E] (P15056 whole entry V600E): as the sequence (P15056 whole entry) above, with V600E counted along it

With `N=C1C2=C(NCC[S+]2[O-])C(=O)c2[nH]cc(CO)c21` (stereo unspecified), the inhibition result (in test [1]; in the test filed under Homo sapiens; in test [3]; in test [5]) was “inactive” each time. The outcome in [2] was Active. The result with COLO 205 [4] was inactive.
As for `N=C1C2=C(NCCS2)C(=O)c2[nH]cc(CO)c21`, the inhibition entry (in [1]; in the test listed under Homo sapiens; in test [3]; in test [5]) was “inactive” throughout. For the same molecule, the “growth inhibition (GI)” value in the test on SK-MEL-5, in the test on Malme-3M, with MDA-MB-435 and in the test with COLO 205 [6] was “Active” throughout. Further, the result in test [2] and in test [7] was Active. The result in the test with COLO 205 [4] was inactive.
As to `CN(C)CCOc1ccc(-c2nc(-c3ccc4c(c3)CC/C4=N/O)c(-c3ccncc3)[nH]2)cc1`, the result with COLO 205 [8], with COLO 205 [10], in the test on COLO 205 [11] and with COLO 205 [12] was inactive. Also, the inhibition result in [9] is “Active”.
Take `CSC1=C(N)C(=O)c2[nH]cc(CO)c2C1=N`: the inhibition entry (in [1]; in the test filed under Homo sapiens; in test [3]; in test [5]) was “inactive” in each case. Also, the “growth inhibition (GI)” value with SK-MEL-5, in the test on Malme-3M, with MDA-MB-435 and in the test on COLO 205 [6] was “Active” each time. Also, in the test with COLO 205 [4], the result was inactive.
